This is an account of results in ChEMBL document CHEMBL1811801, “Structural modifications of quinolone-3-carboxylic acids with anti-HIV activity” (Bioorg Med Chem, 2011).

Series [1] can be described thus: Selectivity index, ratio of CC50 for human C8166 cells to EC50 for HIV1 LAI 3B. In kind it is toxicity, cell-based. The following applies: read-out: Ratio CC50/EC50.
A short description of series [2]: Cytotoxicity against human C8166 cells by MTT assay. Type of series: cell-based. The method, boiled down: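 Uninfected C8166 cells exposed to compound; viability read by MTT assay. CC50 is the concentration lowering normal uninfected cell viability by 50%. Values are means of at least two separate experiments.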
On the technique in general: Tetrazolium assays rely on reduction of a dye to a coloured formazan, in cell work by metabolically active cells.

Series [3] relates to Human immunodeficiency virus 1. Nature of the series: Antiviral activity against HIV1 LAI 3B infected in human C8166 cells assessed as protection against virus-induced cytopathic effect by MTT assay. The following applies: Human immunodeficiency virus 1, LAI 3B. Type of series: functional, organism-based. The method, boiled down:
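C8166 cells infected with wild-type HIV-1 (LAI strain IIIB); protection from viral cytopathogenicity read by MTT assay. EC50 is the concentration protecting cells against virus-induced cytopathogenicity by 50%. Values are means of at least two separate experiments.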

In general, CC50 refers to the concentration giving 50% cytotoxicity. Read a high CC50 as lower toxicity to the cells. The EC50 is the concentration that produces a half-maximal response. With `CCCCCn1cc(C(=O)O)c(=O)c2c(O)c(Cc3cccc(Cl)c3F)ccc21`, the selectivity ratio in series [1] came out at 1.7. For the same compound, it took 39.9 µM to reach half-maximal cytotoxicity in series [2] (CC50). The EC50 in series [3] was determined as 23.5 µM.

On to `CCCn1cc(C(=O)O)c(=O)c2c(O)c(Cc3cccc(Cl)c3F)ccc21`, for which the selectivity ratio in series [1] is 8.66. For the same compound, half-maximal cytotoxicity in series [2] (CC50) was put at 24.2 µM. Also, the EC50 in series [3] stood at 2.79 µM.

As for `CCCCn1cc(C(=O)O)c(=O)c2c(O)c(Cc3cccc(Cl)c3F)ccc21`, in series [1], the selectivity ratio was 2.47. Further, the CC50 in series [2] came out at 19.9 µM. In series [3], the EC50 was found to be 8.09 µM.

Take `CC(C)n1cc(C(=O)O)c(=O)c2c(O)c(Cc3cccc(Cl)c3F)ccc21`: the selectivity ratio in series [1] was 5.97. Moreover, the CC50 in series [2] came to 26.5 µM. Also, the EC50 in series [3] is 4.44 µM.

With `CC(C)Cn1cc(C(=O)O)c(=O)c2c(O)c(Cc3cccc(Cl)c3F)ccc21`, the selectivity ratio in series [1] was 5.63. The compound further came in with a CC50 in series [2] of 19.5 µM. The EC50 in series [3] is 3.47 µM.

With `CCC(C)n1cc(C(=O)O)c(=O)c2c(O)c(Cc3cccc(Cl)c3F)ccc21` (stereo unspecified), the selectivity ratio in series [1] came out at 16.8. This compound also gave a CC50 in series [2] of 30.7 µM. The half-maximal effective concentration (EC50) in series [3] turned out to be 1.83 µM.

Consider `CC(C)(C)n1cc(C(=O)O)c(=O)c2c(O)c(Cc3cccc(Cl)c3F)ccc21`, for which the selectivity ratio in series [1] is 88.3. Further, half-maximal cytotoxicity in series [2] (CC50) was put at 400 µM. Moreover, in series [3], the EC50 was 4.53 µM.

As for `O=C(O)c1cn(C2CC2)c2ccc(Cc3cccc(Cl)c3F)c(O)c2c1=O`, the selectivity ratio in series [1] turned out to be 19.5. Further, the CC50 in series [2] was 39.1 µM. The EC50 in series [3] turned out to be 2.01 µM.

With `O=C(O)c1cn(C2CCCC2)c2ccc(Cc3cccc(Cl)c3F)c(O)c2c1=O`, the selectivity ratio in series [1] is 3.21. In series [2], this compound yielded a CC50 of 12.4 µM. Moreover, in series [3], the EC50 stood at 3.87 µM.

Take `O=C(O)c1cn(C2CCCCC2)c2ccc(Cc3cccc(Cl)c3F)c(O)c2c1=O`: the selectivity ratio in series [1] was 6.18. The compound also came in with a 50% cytotoxic concentration (CC50) in series [2] of 17.4 µM. Moreover, the EC50 in series [3] stood at 2.81 µM.

As to `CC(C)[C@@H](CO)n1cc(C(=O)O)c(=O)c2c(O)c(Cc3cccc(Cl)c3F)ccc21`, the selectivity ratio in series [1] turned out to be 962. This compound also showed a CC50 in series [2] of 125 µM. In series [3], the EC50 amounted to 0.13 µM.

`COc1cc2c(cc1Cc1cccc(Cl)c1F)c(=O)c(C(=O)O)cn2[C@H](CO)C(C)C` [ELVITEGRAVIR]: in series [1], the selectivity ratio is 81900. Further, in series [2], half-maximal cytotoxicity (CC50) was put at 17.2 µM. The EC50 in series [3] came to 0.00021 µM.
